≈ marks a conversion by molar mass, not a printed value. Calls of active or inactive are those of the source. Where a SMILES comes first, the peptide text is derived from it. Bridges are numbered along the chain shown (N, C = ends). [ ]: non-standard residue; d: D form. Dab = NCC[C@H](N)C(=O)O
Experiments:
[1] = system: Escherichia coli; experiment: Inhibition of multidrug resistance efflux pump in Escherichia coli assessed as concentration required to reduce levofloxacin MIC by 4-fold by checkerboard assay
[2] = system: Enterobacteriaceae; experiment: Antimicrobial activity against Enterobacteriaceae; format: functional
[3] = Metabolic stability in human liver microsomes assessed as compound remaining at 25 uM after 60 mins by HPLC analysis in presence of NADPH; format: ADME; conditions: read-out: Stability
Method in brief: (§1)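 Human or mouse liver microsomes at 0.5 mg/mL in 100 mM potassium phosphate pH 7.4 with 3 mM MgCl2, test compound 25 µM final, with or without (control) 2 mM NADPH; 37 °C for one hour, then stopped with equal volume acetonitrile containing 0.1% trifluoroacetic acid. Value: peak area with NADPH relative to no-NADPH control, as percent remaining.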

[4] = system: Escherichia coli; experiment: Inhibition of lactose permease-dependent [3H]TMG uptake in Escherichia coli HN1157 up to 20 uM
Method in brief: (§2)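 Proton motive force probed in E. coli HN1157 by LacY permease-mediated accumulation of [methyl-3H] thiogalactopyranoside (stock 1 mCi/ml, 7 Ci/mmol), compounds tested at concentrations up to 20 µM.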

[5] = system: HeLa; experiment: Cytotoxicity against human HeLa cells; format: cell-based
[6] = system: Escherichia coli; experiment: Inhibition of lactose permease in Escherichia coli HN1157 assessed as [3H]TMG accumulation up to 20 uM relative to control; method in brief: as §2
[7] = Metabolic stability in mouse liver microsomes assessed as compound remaining at 25 uM after 60 mins by HPLC analysis in presence of NADPH; format: ADME; conditions: read-out: Stability; method in brief: as §1
[8] = system: Escherichia coli; experiment: Inhibition of multidrug resistance efflux pump in wild-type Escherichia coli AB1157 assessed as concentration required to reduce piperacillin MIC by 4-fold by checkerboard assay
[9] = system: Escherichia coli; experiment: Antibacterial activity against Escherichia coli at 100 uM; format: functional, organism-based
[10] = system: Escherichia coli; experiment: Effect on outer membrane permeability in AcrAB-deficient Escherichia coli HN1159 assessed as influx of nitrocefin at 20 uM; format: functional
[11] = Aqueous solubility of the compound by nephlometric method; format: physicochemical
Method in brief: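 Maximum solubility in water, measured by nephelometry.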

[12] = system: Escherichia coli; experiment: Antibacterial activity against TolC-deficient Escherichia coli AB1157; format: functional
Method in brief: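 MIC determined following CLSI guidelines, with modifications from the authors' earlier work, in the TolC-deficient mutant of E. coli AB1157.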

[13] = system: Escherichia coli; experiment: Antibacterial activity against wild-type Escherichia coli AB1157; format: functional
Method in brief: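 MIC determined according to CLSI guidelines, with modifications described in earlier work.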

[14] = Inhibition of mouse liver microsome CYP3A4 at 3 uM after 10 mins by luminescence assay; format: ADME; conditions: microsomes
[15] = system: Escherichia coli; experiment: Effect on outer membrane permeability in AcrAB-deficient Escherichia coli HN1159 assessed as influx of nitrocefin at 20 ug/ml; format: functional
[16] = system: Escherichia coli; experiment: Inhibition of lactose permease in Escherichia coli HN1157 assessed as [3H]TMG accumulation up to 100 uM relative to control

Structure (SMILES)	INH [1] [µM]	MIC [2] [µM]	remaining at 1 h, 25 µM [3] [%]	inhibition [4]	CC50 [5] [µM]	[3H]TMG accumulation relative to control [6] [%]	remaining at 1 h, 25 µM [7] [%]	INH [8] [µM]	Activity [9]	Activity [10] [%]	solubility kinetic [11] [µM]	MIC [12] [µM]	MIC [13] [µM]	inhibition (INH) [14] [%]	Activity [15] [%]	inhibition [16] [%]
CC1(C)Cc2c(C#N)c(SCCc3ccccc3)nc(N3CCOCC3)c2CO1	3.1	≥ 100	0	inactive	> 100	102	0	3.1	inactive	90	12 (≈ 4.91 µg/mL)					
CCN1CCN(C(=O)N[C@@H](C(=O)N[C@@H]2C(=O)N3[C@@H]2SC(C)(C)[C@@H]3C(=O)O)c2ccccc2)C(=O)C1=O [PIPERACILLIN]												0.125 (≈ 0.0647 µg/mL)	4 (≈ 2.07 µg/mL)			
COCCN1CCN(c2nc(SCCc3ccc(OC)cc3)c(C#N)c3c2COC(C)(C)C3)CC1	6.3			inactive	34.8	103	17	3.1	inactive	94	≥ 100			42		
CC1CN(c2nc(SCCc3ccc(N)cc3)c(C#N)c3c2COC(C)(C)C3)CC(C)O1 (stereo not drawn)	0.8		76	inactive	52.2	100	72	0.8	inactive	102	12 (≈ 5.43 µg/mL)			59		
COc1cccc(CCSc2nc(N3CCOCC3)c3c(c2C#N)CC(C)(C)OC3)c1	2.4		8	inactive	> 100	99	0	1.6	inactive	94	50 (≈ 22 µg/mL)			29		
CC(=O)Nc1ccc(CCSc2nc(N3CC(C)OC(C)C3)c3c(c2C#N)CC(C)(C)OC3)cc1 (stereo not drawn)	0.1		37	inactive	60.5	97	0	0.1	inactive	100	50 (≈ 24.7 µg/mL)			61		
COCCN1CCN(c2nc(SCCc3ccc(OC)c(OC)c3)c(C#N)c3c2COC(C)(C)C3)CC1	1.6		20	inactive	38.8	100	13	0.4	inactive	100	≥ 100			48		
CC1CN(c2nc(SCCc3ccc(NC(=N)N)cc3)c(C#N)c3c2COC(C)(C)C3)CC(C)O1 (stereo not drawn)	0.8		90	inactive	12	86	90	0.8	inactive		100 (≈ 49.5 µg/mL)			9		
CC1CN(c2nc(SCCc3ccc(NC(=O)OC(C)(C)C)cc3)c(C#N)c3c2COC(C)(C)C3)CC(C)O1 (stereo not drawn)	0.8		59	inactive	> 100		66	0.4	inactive	99	100 (≈ 55.3 µg/mL)			0		
C=CC(=O)Nc1ccc(CCSc2nc(N3CC(C)OC(C)C3)c3c(c2C#N)CC(C)(C)OC3)cc1 (stereo not drawn)	0.1		100	inactive	62.4	99	49	0.05	inactive	89	25 (≈ 12.7 µg/mL)					
CC1CN(c2nc(SCCc3cccnc3)c(C#N)c3c2COC(C)(C)C3)CC(C)O1 (stereo not drawn)	12.5		53	inactive	42.6		19	3.1	inactive	86	≥ 100			0		
CC(C)C[C@@H]1NC(=O)[C@@H](Cc2ccccc2)NC(=O)[C@H](CCN)NC(=O)[C@@H](NC(=O)[C@H](CCN)NC(=O)[C@@H](N)[C@@H](C)O)CCNC(=O)[C@H]([C@@H](C)O)NC(=O)[C@H](CCN)NC(=O)[C@H](CCN)NC1=O [POLYMYXIN B NONAPEPTIDE] (H-T[Dab][Dab][Dab][dF]L[Dab][Dab]T; lactam 3-C)															162	
CC1CN(c2nc(SCCc3cccc(F)c3)c(C#N)c3c2COC(C)(C)C3)CC(C)O1 (stereo not drawn)	1.6			inactive	> 100	103		1.6	inactive	99						
N#CC(C#N)=NNc1cccc(Cl)c1																3
C[C@H]1COc2c(N3CCN(C)CC3)c(F)cc3c(=O)c(C(=O)O)cn1c23 [LEVOFLOXACIN]												0.016 (≈ 0.00578 µg/mL)	0.063 (≈ 0.0228 µg/mL)			
